A number with no mark means an inactive call. Inconclusive results are not listed. Activity calls are given as the source filed them.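 Rule for the calls, unless noted: active = cell viability at or below a set limit in both duplicate runs, the limit being the all-compound median minus 4 SD (cut at about 23% in these data, passing the limit was not always enough); inconclusive = no clear call, values can overlap the other calls; inactive = the rest.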
Tests used:
[1] = S. cerevisiae growth inhibition in permissive medium (OD615), pilot counter-assay for S. cerevisiae lifespan shortening project, permissive growth control (AID 705;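 active = growth inhibition above 25% in both replicates, a cutoff set 3 SD above the mean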); details: OD615, 24 h, at 10 µM, stronger effect = higher value
Procedure, shortened: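 Test system: Saccharomyces cerevisiae strain carrying genetically modified DeaD replicative-lifespan system; buffer or medium: SC raffinose/galactose permissive medium; dosing: one dose 10 µM, DMSO 0.25% final; times: 24 h exposure, 30 °C; measured by: OD at 615 nm; read-out basis: growth inhibition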

[2] = S. cerevisiae growth inhibition in restrictive medium, OD615, pilot screen, restrictive growth control, yeast lifespan reduction project (AID 706;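 active = growth inhibition above a set limit, 3 SD over mean compound inhibition, in both replicates, cut at about 43% in these data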;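 note: modified DeaD lifespan yeast strain shifted to restrictive glucose medium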); details: OD615, 48 h, at 10 µM, stronger effect = higher value
Procedure, shortened: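 material = engineered S. cerevisiae DeaD strain | buffer or medium = glucose-based CSMM-D restrictive medium | dosing = one concentration, 10 µM final, 0.25% DMSO | schedule = 4 h pre-growth plus 48 h compound exposure, 30 °C | detection = OD615 absorbance reading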

[3] = doxorubicin toxicity protection in MRP-1 cells – H69AR cells, CellTiter-Glo, duplicate, MRP-1 activator project, pilot screen (AID 807;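 active = viability increase at or above a cutoff of the median across tested compounds plus 3 SD, cut at about 8.5% in these data, passing the limit was not always enough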;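 note: compound pretreatment 18-22 h then 72 h combined with doxorubicin; 0% = doxorubicin alone and 100% = vehicle without doxorubicin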); details: H69AR viability with doxorubicin, CellTiter-Glo luminescence; at 10 µM; stronger effect = higher value
[4] = viability of HCT116 without oncogenic beta-catenin – human colon tumor cells, pilot screen (AID 823); details: HCT116 beta-catenin knockout viability, CellTiter-Glo, 60 h; at 10 µM; stronger effect = lower value;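 note: 0% = wells killed by 20 µM Hyamine and 100% = untreated DMSO cell wells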
[5] = viability of PTEN-null HCT116 cells – cell-based, HCT116 clonal line, CellTiter-Glo, pilot screen (AID 824;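 active = viability at or below 27.92% in each of two runs, the all-compound median minus 4 SD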;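 note: 0% = 20 µM Hyamine control and 100% = vehicle cell control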); details: HCT116 PTEN-deleted viability, 60 h, at 10 µM, stronger effect = lower value
[6] = RAM pathway blockade in budding yeast – dse1pr::URA3 reporter, 5-FOA selection, pilot screen (AID 869;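 active = inhibition over a set limit, the all-compound mean plus 3 SD, in both replicate runs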;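 note: 0% = DMSO wells with no growth and 100% = 10 µM 1-NA-PP1 with full growth; RAM network block rescues cells from 5-FOA so hits raise OD615 growth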); details: S. cerevisiae dse1pr::URA3 5-FOA growth, OD615, 2 d; at 10 µM; stronger effect = higher value; strain carries analog-sensitive mutant Cbk1 kinase
[7] = RAM signaling pathway blockade in yeast – S. cerevisiae, Pdr1DBD-CYC8 efflux-inhibited sensitized strain, primary screen (AID 1298;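 active = RAM network inhibition above 8.4% in each of two replicates, 3 SD over the compound average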;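 note: 0% = DMSO untreated cells without growth and 100% = 10 µM 1-NA-PP1 full growth; higher means more yeast growth rescued from 5-FOA killing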); details: S. cerevisiae cbk1-as DSE1-URA3 strain, 5-FOA growth OD615, 2 d; at 50 µM; stronger effect = higher value

SMILES	growth inhibition [1]	growth inhibition [2]	viability increase [3]	viability [4]	viability [5]	inhibition [6]	RAM network inhibition [7]
Cc1nc2cc(C(=O)O)ccc2n1-c1ccccc1	-11.5%	-0.12%	-2.1%	109%	94.8%	1.99%	1.31%
CCOC(=O)c1cc(-c2ccc(F)cc2)n(CC(=O)Nc2nccs2)c1C	-11.3%	1.7%	-5.35%	59%	62.6%	1.99%	4.55%
CCOC(=O)Cc1csc(NC(=O)c2c(-c3ccccc3)noc2C)n1	-10.4%	-8.59%	4.11%	99.4%	101%	-0.185%	1.54%
CCOC(=O)c1cnn2c(C(F)(F)F)cc(-c3ccccc3)nc12	-6.86%	-9.75%	-3.13%	84%	86.9%	2.29%	2.4%
COc1cc(CC(=O)O)c(C(C)=O)cc1OC	0.26%	0.155%	-1.29%	100%	102%	0.365%	-0.36%
Nc1cc(C(=O)c2cccs2)ccc1Cl	-9.76%	-0.475%	-1.88%	90.9%	96.7%	0.165%	3.24%
COc1ccc(NC(=O)c2cc3ccccc3o2)cc1	-7.97%	10.6%	-4.64%	86.6%	75.8%	0.89%	-1.4%
CCOC(=O)c1ccccc1NC(=O)CN(c1ccccc1OCC)S(C)(=O)=O	2.85%	1.95%	-1.57%	96.4%	98%	1.1%	2.46%
CCN(CC)S(=O)(=O)c1ccc(S(=O)(=O)N2CCN(CCC#N)CC2)cc1	-8.46%	-3.54%	-1.58%	99.6%	94.7%	1.38%	-1.32%
CCn1c(N2CCC(C)CC2)nc2c1c(=O)n(C)c(=O)n2C	-10.5%	1.69%	-0.88%	92.9%	85%	1.12%	0.06%
O=C1CC(c2ccco2)CC2=C1C1c3ccccc3C(=O)N1c1ccccc1N2 (stereo not drawn)	-9.63%	-5.43%	3.98%	7.74% (active)	7.59% (active)	1.36%	4.2%
O=C(c1ccc2c(c1)C(=O)N(Cc1ccco1)C2O)N1CCOCC1 (stereo not drawn)	1%	-5.05%	-2.58%	109%	98.3%	2.12%	1.94%
C=C(C)Cn1c(C2CC(=O)N(c3ccccc3F)C2)nc2ccccc21 (stereo not drawn)	-9.62%	-5.32%	-2.5%	100%	105%	0.42%	1.56%
CCOC(=O)c1c(C2CCN(C(=O)OCC)CC2)nc2ccccn12	-9.71%	-12.6%	-1.79%	95.4%	88.7%	2.99%	2.43%
CCOC(=O)c1ccc(NC(=O)C(C)N2C(=O)c3ccccc3C2=O)cc1 (stereo not drawn)	-13.1%	-21.9%	0.15%	104%	100%	0.645%	4.7%
CCN(CC)CCNC(=O)c1cn(CC)c2ccc(S(=O)(=O)N(C)C)cc2c1=O	0.365%	8.34%	-1.41%	106%	101%	2.2%	2.04%
CCN(CC)CCCNC(=O)c1cc2c(-c3ccc(Cl)cc3)nn(C)c2s1	0.63%	17.3%	-8.12%	1.68% (active)	1.82% (active)	-0.18%	-0.36%
CCOC(=O)C1CCCN(C(=O)c2cc3c(=O)n(C)c4ccccc4c3n2C)C1 (stereo not drawn)	-1.98%	0.3%	-3.5%	94.2%	92.7%	0.67%	-0.46%
Cn1c(=O)[nH]c(=O)c2c1nc(SCCN1CCOCC1)n2CCCc1ccccc1	-6.32%	-14.4%	-3.69%	96.8%	85.5%	0.63%	4.46%
CC(C)NC(=O)C1(O)c2ccccc2NC(=O)N1c1ccc(Cl)c(Cl)c1 (stereo not drawn)	-5.92%	-12.9%	-2.69%	89.6%	93.9%	0.375%	2.53%
CCCC1(C(=O)O)NC(c2ccccc2O)C2C(=O)N(c3cccc(Cl)c3)C(=O)C21 (stereo not drawn)	6.45%	7.74%	0.1%	107%	94.5%	0.955%	0.05%
COc1nc(NCCC2=CCCCC2)nc(OC)n1	-12.2%	2.74%	2.72%	98.6%	99.4%	0.235%	3.01%
CCCC(=O)C1=C(O)C(C(=O)OC)C(C)(C)CC1=NC (stereo not drawn)	-14.5%	-12.3%	0.12%	95.3%	94.9%	0.54%	0.46%
NC(=O)c1sc(=S)n(-c2ccc(Br)cc2)c1N	-6.66%	0.735%	-4.05%	97.7%	83.7%	1.51%	2.48%

Source: PubChem BioAssay
